Reference: ChEMBL document CHEMBL1156459, “Discovery of a small molecule antagonist of the parathyroid hormone receptor by using an N-terminal parathyroid hormone peptide probe” (Proc Natl Acad Sci U S A, 2007)
Square brackets hold non-standard residues; d marks the D form. Peptide text beside a SMILES is read from it. Nle = CCCC[C@H](N)C(=O)O; Aib = CC(C)(N)C(=O)O

How the values were obtained:
[1] = Effect on Pthr1 gene expression in rat UMR106 cells after 2 hrs by real time PCR method relative to control; assay type: functional
Method in brief: (§1)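 Confluent UMR106 cells were serum-starved (0.1% FBS, 24 h) and then given peptide in the medium for 2 h. Transcripts were quantified by TaqMan real-time RT-PCR, with relative expression levels set from a serial-dilution standard. Expression is reported as change versus untreated control.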

[2] = Stimulation of osteoclast-mediated bone resorption in fetal Sprague-Dawley rat radii/ulnae assessed as [45Ca]release measured on day 5; assay type: functional; details: 120 h
Method in brief: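 Fetal rat radii/ulnae prelabelled with 45Ca in utero, dissected and cultured. 45Ca released into the culture medium measured as the osteoclast-mediated resorption read-out.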

[3] = Effect on Pthr1 gene expression in rat UMR106 cells after 8 hrs by microarray analysis relative to control; assay type: functional
Method in brief: (§2)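 Rat UMR106 cells grown to confluency in DMEM/10% FBS, then moved to 0.1% FBS medium 24 h before treatment. Peptides (100 nM) were added to the medium for 2 or 8 h. Microarray profiling covered 8,799 reporters, with changes called at P < 0.01. Values are fold-change versus untreated control.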

[4] = biological target: T1, Parathyroid hormone/parathyroid hormone-related peptide receptor (Homo sapiens, UniProt Q03431); assay: Activity at human PTH/PTH-related peptide receptor expressed in SAOS2 cells assessed as cAMP formation; assay type: functional, cell-based, SAOS-2
T1 sequence (Q03431 whole entry): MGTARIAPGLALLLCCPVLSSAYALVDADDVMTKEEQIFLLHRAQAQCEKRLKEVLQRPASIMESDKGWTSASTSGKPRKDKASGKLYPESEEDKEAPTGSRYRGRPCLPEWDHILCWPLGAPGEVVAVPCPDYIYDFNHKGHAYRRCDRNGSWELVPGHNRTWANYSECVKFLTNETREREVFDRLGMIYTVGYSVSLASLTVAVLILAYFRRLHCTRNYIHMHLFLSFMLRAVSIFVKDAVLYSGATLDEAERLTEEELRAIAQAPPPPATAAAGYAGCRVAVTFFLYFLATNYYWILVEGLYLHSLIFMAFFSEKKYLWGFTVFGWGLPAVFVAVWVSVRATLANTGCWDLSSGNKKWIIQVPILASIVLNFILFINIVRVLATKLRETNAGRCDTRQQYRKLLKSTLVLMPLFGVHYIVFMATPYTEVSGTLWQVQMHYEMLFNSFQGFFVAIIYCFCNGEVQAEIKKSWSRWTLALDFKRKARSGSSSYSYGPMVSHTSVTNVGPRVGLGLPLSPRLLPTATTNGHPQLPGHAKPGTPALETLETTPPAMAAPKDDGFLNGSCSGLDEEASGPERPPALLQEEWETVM
Method in brief: (§3)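 Nonconfluent cells grown at 37°C in DMEM with 10% FBS, refed 12–24 h before assay. Rinsed with warm PBS, detached with prewarmed EDTA (37°C, 5–10 min), spun at 300 × g for 5 min. Resuspended in HBSS/5 mM Hepes/0.1% BSA/0.5 mM IBMX, pH 7.4. cAMP read by AlphaScreen.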

Rattus norvegicus = assay: Increase in cAMP level in ovariectomized rat plasma after 30 mins at 1 mg/kg, sc relative to control; assay type: functional; details: route subcutaneous
[5] = Effect on Bmp3 gene expression in rat UMR106 cells after 2 hrs by real time PCR method relative to control; assay type: functional; method in brief: as §1
[6] = biological target: T1, Parathyroid hormone/parathyroid hormone-related peptide receptor; assay: Activity at human PTH/PTH-related peptide receptor expressed in HEK293 cells assessed as induction of luciferase activity by CRE-luciferase reporter assay; assay type: functional, cell-based
[7] = Effect on c-fos gene expression in rat UMR106 cells after 2 hrs by real time PCR method relative to control; assay type: functional; method in brief: as §1
[8] = Effect on Ptpn16 gene expression in rat UMR106 cells after 8 hrs by microarray analysis relative to control; assay type: functional; method in brief: as §2
[9] = Effect on Pthr1 gene expression in rat UMR106 cells after 2 hrs by microarray analysis relative to control; assay type: functional; method in brief: as §2
[10] = biological target: T1, Parathyroid hormone/parathyroid hormone-related peptide receptor; assay: Binding affinity to PTH/PTH-related peptide receptor expressed in HKRK-B28 cells; assay type: cell-based
Method in brief: (§4)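 Whole HKRK-B28 cells plated at 30,000/well and incubated overnight at 37°C, 5% CO2. Incubated 3 h at room temperature, washed three times, bound radioactivity counted by scintillation.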

[11] = Effect on Crem gene expression in rat UMR106 cells after 2 hrs by microarray analysis relative to control; assay type: functional; method in brief: as §2
[12] = Effect on Crem gene expression in rat UMR106 cells after 2 hrs by real time PCR method relative to control; assay type: functional; method in brief: as §1
[13] = Decrease in collagen synthesis in neonatal CD1 mouse calivaria bone assessed as [3H]proline incorporation; assay type: functional
[14] = Stability in rat whole blood assessed as half life; assay type: ADME, tissue-based
Method in brief: (§5)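 Peptide incubated at 37°C in rat plasma or rat whole blood; half-life determined.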

[15] = Effect on Pde4b gene expression in rat UMR106 cells after 8 hrs by microarray analysis relative to control; assay type: functional; method in brief: as §2
[16] = biological target: T1, Parathyroid hormone/parathyroid hormone-related peptide receptor; assay: Activity at human PTH/PTH-related peptide receptor expressed in HEK293 cells assessed as induction of intracellular calcium mobilization; assay type: functional, cell-based
[17] = Effect on Ptpn16 gene expression in rat UMR106 cells after 2 hrs by real time PCR method relative to control; assay type: functional; method in brief: as §1
[18] = Effect on Ptpn16 gene expression in rat UMR106 cells after 2 hrs by microarray analysis relative to control; assay type: functional; method in brief: as §2
[19] = biological target: T1, Parathyroid hormone/parathyroid hormone-related peptide receptor; assay: Displacement of [125I]DPC-AJ1951 from PTH/PTH-related peptide receptor expressed in HKRK-B28 cells; assay type: cell-based; method in brief: as §4
[20] = Increase in trabecular bone mineral density in ovariectomized rat at 0.2 mg/kg, sc; assay type: functional, Trabecula; details: route subcutaneous
[21] = Effect on Pde4b gene expression in rat UMR106 cells after 2 hrs by microarray analysis relative to control; assay type: functional; method in brief: as §2
[22] = biological target: T2, Parathyroid hormone/parathyroid hormone-related peptide receptor (Rattus norvegicus, UniProt P25961); assay: Activity at rat PTH/PTH-related peptide receptor expressed in rat UMR106 cells assessed as cAMP formation; assay type: functional, cell-based; method in brief: as §3
T2 sequence (P25961 whole entry): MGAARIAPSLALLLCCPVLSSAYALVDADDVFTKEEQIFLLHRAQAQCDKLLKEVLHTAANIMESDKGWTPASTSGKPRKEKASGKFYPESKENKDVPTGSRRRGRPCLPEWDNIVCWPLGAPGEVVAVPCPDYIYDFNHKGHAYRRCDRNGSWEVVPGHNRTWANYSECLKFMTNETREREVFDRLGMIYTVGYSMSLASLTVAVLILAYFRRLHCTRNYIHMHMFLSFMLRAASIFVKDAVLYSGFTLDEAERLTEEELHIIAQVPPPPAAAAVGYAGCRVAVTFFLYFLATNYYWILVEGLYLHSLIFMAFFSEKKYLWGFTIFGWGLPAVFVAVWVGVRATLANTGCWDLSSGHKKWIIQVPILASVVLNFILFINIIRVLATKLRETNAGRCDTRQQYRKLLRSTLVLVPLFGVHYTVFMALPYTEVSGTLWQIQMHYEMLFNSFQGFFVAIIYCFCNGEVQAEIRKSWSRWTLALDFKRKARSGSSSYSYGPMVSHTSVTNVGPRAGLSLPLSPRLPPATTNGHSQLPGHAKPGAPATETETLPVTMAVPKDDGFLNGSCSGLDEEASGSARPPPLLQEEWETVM

[23] = biological target: T1, Parathyroid hormone/parathyroid hormone-related peptide receptor; assay: Displacement of [125I]DPC-AJ1951 from PTH/PTH-related peptide receptor expressed in HKRK-B28 cells in presence of SW106; assay type: cell-based; method in brief: as §4
[24] = Effect on Pde4b gene expression in rat UMR106 cells after 2 hrs by real time PCR method relative to control; assay type: functional; method in brief: as §1
[25] = Stability in rat plasma assessed as half life; assay type: ADME, cell-free; method in brief: as §5
[26] = Effect on IL18 gene expression in rat UMR106 cells after 2 hrs by real time PCR method relative to control; assay type: functional; method in brief: as §1
[27] = Effect on c-fos gene expression in rat UMR106 cells after 2 hrs by microarray analysis relative to control; assay type: functional; method in brief: as §2
[28] = Effect on c-fos gene expression in rat UMR106 cells after 8 hrs by microarray analysis relative to control; assay type: functional; method in brief: as §2
[29] = Stimulation of cell proliferation in neonatal CD1 mouse calivaria assessed as increase in [3H]thymidine incorporation; assay type: functional
[30] = Effect on IL18 gene expression in rat UMR106 cells after 8 hrs by microarray analysis relative to control; assay type: functional; method in brief: as §2
[31] = Effect on Bmp3 gene expression in rat UMR106 cells after 8 hrs by microarray analysis relative to control; assay type: functional; method in brief: as §2

## CCCC[C@H](NC(=O)[C@H](CC(C)C)NC(=O)[C@H](CCC(N)=O)NC(=O)[C@@H](NC(=O)[C@H](CCC(=O)O)NC(=O)C(C)(C)NC(=O)[C@@H](NC(=O)C(C)(C)N)C(C)C)[C@@H](C)CC)C(=O)N[C@@H](Cc1cnc[nH]1)C(=O)N[C@@H](CCC(N)=O)C(=O)N[C@@H](CCCNC(=N)N)C(=O)N[C@@H](C)C(=O)N[C@@H](CCCCN)C(=O)N[C@@H](Cc1ccc(O)cc1)C(N)=O (H-[Aib]V[Aib]EIQL[Nle]HQRAKY-NH2)
[1]
  fold change (FC): -2
[2]
  EC50: 30 nM
[3]
  fold change (FC): 3
[4]
  EC50: 2.2 nM
Rattus norvegicus
  Activity: 150%
[5]
  fold change (FC): 14
[6]
  EC50: 0.15 nM
[7]
  fold change (FC): 66
[8]
  fold change (FC): 6
[9]
  fold change (FC): -2
[10]
  Kd: 21.6 nM
[11]
  fold change (FC): 13
[12]
  fold change (FC): 5
[13]
  EC50: 0.2 nM
[14]
  half-life: 15 min
[15]
  fold change (FC): 9
[16]
  EC50: 26 nM
[17]
  fold change (FC): 15
[18]
  fold change (FC): 9
[19]
  IC50: 6.87 nM
[20]
  Activity: 21%
[21]
  fold change (FC): 11
[22]
  EC50: 1.1 nM
[23]
  IC50: 55.4 nM
[24]
  fold change (FC): 4
[25]
  half-life: 20 min
[26]
  fold change (FC): 6
[27]
  fold change (FC): 48
[28]
  fold change (FC): 11
[29]
  EC50: 6 nM
[30]
  fold change (FC): 18
[31]
  fold change (FC): 4
